Assay outcomes: PubChem, The Scripps Research Institute Molecular Screening Center
Tn6 DDE FP = inhibitors of Tn6 peptide binding to fibrin DD(E), primary screen, biochemical, fluorescence polarization, human fibrin, Tn6 probe | Fibrin DD(E) TRITC-Tn6 fluorescence polarization displacement | inhibition, % at 8.3 µM | actives 0.21% (n = 370,000) | AID 720509, 2013;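 active means inhibition above a per-campaign cutoff: mean of compounds within control limits plus 3 SD, cut at about 15% in these data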;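 further: 0% = median of all compound wells on the plate and 100% = blocking peptide control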
Target sequence (P02675 whole entry, looked up): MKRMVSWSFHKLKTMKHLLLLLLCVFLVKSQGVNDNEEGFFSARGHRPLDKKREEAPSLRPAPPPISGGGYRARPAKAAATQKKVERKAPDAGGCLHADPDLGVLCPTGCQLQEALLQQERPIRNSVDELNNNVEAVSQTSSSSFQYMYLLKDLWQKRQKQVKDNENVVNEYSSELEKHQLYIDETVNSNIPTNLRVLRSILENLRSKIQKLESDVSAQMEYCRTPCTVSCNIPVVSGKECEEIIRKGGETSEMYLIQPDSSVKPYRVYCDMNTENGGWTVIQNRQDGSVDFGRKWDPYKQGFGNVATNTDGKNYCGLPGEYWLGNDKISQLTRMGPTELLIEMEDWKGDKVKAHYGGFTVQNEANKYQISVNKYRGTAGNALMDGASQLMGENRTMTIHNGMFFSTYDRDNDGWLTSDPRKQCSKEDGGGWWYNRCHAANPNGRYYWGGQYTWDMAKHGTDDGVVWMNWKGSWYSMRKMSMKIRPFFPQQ
ABHD4 inh = ABHD4 inhibitors, primary screen, biochemical, fluorescence polarization, mouse; purified mABHD4, FP-Rh probe fluorescence polarization; inhibition, % at 8.92 µM; actives 0.54% (n = 370,000);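 active means inhibition exceeding the mean over every tested compound plus 3 SD, cut at about 30% in these data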;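 further: 0% = plate median of compound wells and 100% = S159A mutant with DMSO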
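Material: mouse ABHD4 enzyme, wild type; Benchmarks: S159A mutant high control, sample median low control; Buffer or medium: HEPES pH 7.0, NaCl, Pluronic buffer; Signal: fluorescence polarization; Read-out: percent inhibition of probe binding, normalized to plate controls; Timing: pre-incubation 45 min, probe exposure 60 min, at 25 °C; Dosing: 8.92 µM, single dose.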
HTRA1 inh = HTRA1 serine protease inhibitors, primary screen, biochemical, fluorescence polarization, HTS | Q92743 | recombinant HTRA1, FP-rhodamine activity-based probe | actives 0.5% (n = 340,000) | inhibition, % at 5.96 µM; in the data active means inhibition above about 36%;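 further: 0% = enzyme with DMSO and 100% = wells lacking enzyme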
TCR CD3 inh = inhibitors of human TCR-CD3 interaction, primary screen, biochemical, fluorescence, TAMRA-labeled TCR probe; T-cell receptor (TCR); inhibition, % at 9.4 µM; actives 0.37% (n = 360,000); AID 651800, 2012; in the data active means inhibition above about 19%;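 further: recombinant mutant TCR 2C K166C tagged with TAMRA read by polarization; 0% = receptor in buffer alone and 100% = receptor with positive control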
DDE Tn7 FP inh = inhibitors of Tn7 peptide binding to fibrin DD(E), primary screen, biochemical, fluorescence polarization, human fibrin, Tn7 probe; Fibrinogen beta chain (Homo sapiens), P02675; actives 0.13% (n = 370,000); AID 720508, 2013; FP displacement of FITC-Tn7 peptide from fibrin DD(E); 0% = median of compound wells per plate; inhibition, % at 8.3 µM;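 active means inhibition above the mean of compounds falling within the control limits plus 3 SD of them, cut at about 14% in these data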;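 further: 0% = plate median of compound wells and 100% = 10 µM Aha-Tn7 peptide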
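System: human fibrin DD(E); quantity: Fibrin-DD(E) at 2 µM final; also added: fluorescent Tn7 probe at 0.1 µM; compound dosing: single nominal test concentration of 8.3 µM per compound; schedule: 10 min preincubation, 3 h with tracer, room temperature; detection: fluorescence polarization of the labelled Tn7 tracer; repeats: one replicate per compound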
Active calls of the source: *; nt = no result given; + = active, no number. This is a sample that favours compounds with a hit; in the whole collection about 1.3% have one here.

SMILES	Tn6 DDE FP	ABHD4 inh	HTRA1 inh	TCR CD3 inh	DDE Tn7 FP inh
COc1cc(CCc2ccc3c(c2)OCO3)oc(=O)c1	1	0	-3	-1	0
CC(C)Sc1snnc1-c1ccccc1	8	6	2	4	-3
O=[N+]([O-])c1ccc2c(c1)N([O-])C1(CCCCC1)[N+]2=O	5	53*	nt	4	2
CCOC(=O)N1CCN(S(=O)(=O)N2CCCC(C(=O)NCCc3ccc(OCC)c(OCC)c3)C2)CC1 (stereo unspecified)	5	0	3	13	-1
CC(=O)Nc1ccc(NC2=C/C(=N/S(=O)(=O)c3cccs3)c3ccccc3C2=O)cc1	1	34*	nt	2	2
Cc1cc(NS(=O)(=O)c2ccc(Nc3nc(-c4ccc(O)cc4)cs3)cc2)no1	-7	42*	-1	12	1
Cc1cc2cc(CNC(=O)NC3CCCCC3)ccc2n1C	-1	14	30	3	-4
C/C(=N\NC(=O)Cc1cccn1C)c1ccco1	5	8	0	0	-5
COc1ncnc(NS(=O)(=O)c2ccc(N)cc2)c1OC	-1	-4	3	-2	-9
COC1=C(Br)C(=O)c2nc(C)ccc2C1=O	-6	21	16	19*	-1
COc1ccccc1N1CCN(C(=O)c2oc3cc(C)cc(C)c3c2C)CC1	0	-4	-28	0	-4
O=C(N/N=C/c1ccco1)c1cccc(N2Cc3ccccc3C2)c1	-7	-1	10	24*	6
Cc1cc(O)c(C=O)c2c1C(=O)Oc1c(CO)c(O)c3c(c1O2)C(O)OC3=O (stereo unspecified)	nt	nt	41*	nt	nt
CCS(=O)(=O)c1ccc(N=Nc2ccc(O)c3ncccc23)c(OC)c1	-8	22	47*	-3	-3
CCC(C)(C(=O)NC1CCCC1)N(Cc1cccs1)C(=O)Cc1cccs1 (stereo unspecified)	6	2	2	8	-2
CCN1CCN(Cc2ccc(NC(=O)c3cc(NC(=O)C(=O)c4c[nH]c5ccccc45)cc(OC)c3)cc2C(F)(F)F)CC1	44*	-74	-128	11	4
Cc1cccc(NC(=S)N(C)C)c1C	-4	-2	7	-7	0
COc1ccc(NCc2nnc(SCC(=O)Nc3nc(-c4ccccc4)cs3)n2-c2ccccc2)cc1	-1	-10	4	4	-5
O=C(O[C@@H]1OC2COC(=O)c3cc(O)c(O)c(O)c3-c3c(cc(O)c(O)c3O)C(=O)O[C@@H]([C@H]1O)[C@@H]2O)c1cc(O)c(O)c(O)c1	nt	nt	41*	nt	nt
COC(=O)c1ccc(C(=O)N2CCCC(C)(C(=O)NS(=O)(=O)C3CC3)C2)cc1 (stereo unspecified)	-6	1	nt	10	4
CCCC(=Nc1ccccc1)C1=C(O)C(C(=O)OC)C(C)(C)CC1=O (stereo unspecified)	3	6	5	3	4
COc1ccc(S(=O)(=O)Nc2ccc(O)c3ccccc23)cc1	8	37*	9	-5	4
CC[C@@]1(O)C(=O)OCc2c1cc1n(c2=O)Cc2cc3c(CN(C)C)c(O)ccc3nc2-1	10	12	7	13	30*
COCCNC(=O)c1onc(CSc2ccccc2C)c1C(=O)O	22*	1	1	-1	5
CC(=O)Nc1ccc(S(=O)(=O)Nc2ccc3nc(C)sc3c2)cc1	-7	-1	2	-5	-4
SMILES	Tn6 DDE FP	ABHD4 inh	HTRA1 inh	TCR CD3 inh	DDE Tn7 FP inh
O=C(COC(=O)CCCN1C(=O)c2ccccc2C1=O)Nc1ncc(Cl)cc1Cl	-2	6	4	2	15*
CCOc1cc(CNc2ccc(O)cc2)cc(Br)c1OCc1ccccc1F	nt	nt	44*	nt	nt
C/C(=N\NC(=O)c1cc(O)cc(O)c1)c1ccc(NC(=O)Cc2ccccc2)cc1	-13	28	23	41*	-1
Oc1ccccc1-c1nnc(COc2ccccc2)o1	-2	2	11	34*	4
CC1Oc2cc3oc4c(O)c(O)ccc4c(=O)c3c(O)c2C1(C)C (stereo unspecified)	nt	nt	72*	nt	nt
CSc1ccc(COC(=O)CCS(=O)(=O)c2ccc(C)cc2)cc1	-2	2	-5	3	1
Cc1ccc(C(=O)C2CCN(CC(=O)NC(C)C)CC2)cc1	-1	8	nt	nt	5
Cc1ccc(NS(=O)(=O)c2ccc(NC(=O)CSc3ccc(Cl)cc3)cc2)c(C)c1	-2	-27	-31	23*	-2
COc1ccc(-c2sc3ccc(OC)cc3c2C#Cc2cncn2C)cc1	8	-11	-57	8	3
COc1ccc(-c2cc(=O)oc3cc(OC(C)C(=O)O)ccc23)cc1 (stereo unspecified)	7	-2	4	0	-5
Cc1cccc(-n2c(O)c(C=Nc3ccccc3O)c3ccccc3c2=O)n1	-15	3	2	40*	-7
O=C(NCCc1cccs1)C1CC(c2ccc([N+](=O)[O-])cc2)=NO1 (stereo unspecified)	4	0	-12	5	3
C[C@@H]1Cc2c(O)c(O)cc(O)c2C(=O)O1	nt	nt	11	nt	nt
Cc1cccc(S(=O)(=O)NC(=O)C2(C)CCN2C(=O)Cc2ccc(C(C)(C)C)cc2)c1 (stereo unspecified)	4	-1	nt	0	7
COc1cccc(N2C(=O)CC(Nc3ccc(N4CCOCC4)cc3)C2=O)c1 (stereo unspecified)	nt	nt	51*	nt	nt
CC(C)C1Nc2ccc(S(N)(=O)=O)cc2C2C=CCC21 (stereo unspecified)	3	12	13	0	7
C/C=C/c1ccc(O)c(OC)c1	4	-6	4	1	10
C=CCNC(=O)c1ccc(OC2CCN(S(=O)(=O)N(C)C)CC2)cc1	-15	1	4	3	1
CCS(=O)(=O)c1ccc(O)c(NC(=O)c2cc(OC)c(OC)c(OC)c2)c1	-6	7	7	4	0
Cc1cc(O)c2c(c1O)C(=O)[C@]13C(=C2O)C(=O)[C@@H]2[C@@H](O)[C@H]1[C@@H]1[C@H](O)[C@H]3C(=O)C3=C(O)c4c(O)cc(C)c(O)c4C(=O)[C@]312	nt	nt	41*	nt	nt
O=C(Cc1cccc2ccccc12)Nc1ccc(-c2cc3ccccc3oc2=O)cc1	4	-32	-11	38*	-1
CN(C)c1ccc(/C=C/c2ccc3c4ccccc4ccc3[n+]2-c2ccccc2)cc1	+	-172	-102	-81	9
C=CCN1C(=O)/C(=C2/Sc3ccccc3N2CCCS(=O)(=O)O)SC1=S	-4	36*	17	2	6
